We go through 2 compounds from ChEMBL document CHEMBL1671867, “Novel polymyxin derivatives carrying only three positive charges are effective antibacterial agents” (Antimicrob Agents Chemother, 2008).

Structures are written as SMILES. A value given as a limit tells only on which side of the number the result lay.

Format in all cases: functional
Experiment [1] relates to Acinetobacter baumannii. Description: Antibacterial activity against Acinetobacter baumannii ATCC 19606 by Etest method.
The subject of experiment [2] is Acinetobacter baumannii. Description: Antibacterial activity against Acinetobacter baumannii F264 by Etest method in presence of 1 ug/ml NAB739.
Experiment [3] concerns Acinetobacter baumannii. The experiment is described as follows: (§1) Antibacterial activity against Acinetobacter baumannii ATCC 19606 by Etest method in presence of […] NAB739.
The test system of experiment [4] is Acinetobacter baumannii. The experiment is described as follows: Antibacterial activity against Acinetobacter baumannii F264 by Etest method. The essentials: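 E-strip MIC on Mueller-Hinton agar without added peptide; inoculum per manufacturer, matching CLSI M2-A9.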
The test system of experiment [5] is Acinetobacter baumannii. The experiment is described as follows: Antibacterial activity against Acinetobacter baumannii ATCC 19606 by Etest method in presence of NAB739.
For experiment [6], the system named is Acinetobacter baumannii. The experiment is described as follows: (§2) Antibacterial activity against Acinetobacter baumannii F264 by Etest method in presence of […] NAB739.
The subject of experiment [7] is Pseudomonas aeruginosa. The experiment is described as follows: Antibacterial activity against Pseudomonas aeruginosa ATCC 27853by Etest method in presence of 2 ug/ml NAB739.
For experiment [8], the system named is Acinetobacter baumannii. Description: Antibacterial activity against Acinetobacter baumannii F264 by Etest method in presence of NAB739.
Experiment [9] has as its system Pseudomonas aeruginosa. The experiment is described as follows: Antibacterial activity against Pseudomonas aeruginosa ATCC 27853by Etest method in presence of 1 ug/ml NAB739. A digest of the protocol:
(§3)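 MICs of the antibiotic taken from E-strips on Mueller-Hinton agar, run both with and without peptide. […] Inoculum was prepared per the strip manufacturer, matching CLSI M2-A9.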

For experiment [10], the system named is Pseudomonas aeruginosa. Description: (§4) Antibacterial activity against Pseudomonas aeruginosa ATCC 27853by Etest method in presence of […] NAB739.
Experiment [11] has as its system Acinetobacter baumannii. Description: Antibacterial activity against Acinetobacter baumannii F264 by Etest method in presence of 0.5 ug/ml NAB739.
Experiment [12] relates to Acinetobacter baumannii. Described as §1. The source holds these as a separate data set.
The test system of experiment [13] is Pseudomonas aeruginosa. Described as §4. The source holds these as a separate data set.
The test system of experiment [14] is Acinetobacter baumannii. Described as §2. The source holds these as a separate data set.
In experiment [15] the test system is Pseudomonas aeruginosa. Description: Antibacterial activity against Pseudomonas aeruginosa ATCC 27853by Etest method in presence of 0.5 ug/ml NAB739. The essentials:
as §3

Experiment [16] deals with Acinetobacter baumannii. Description: Antibacterial activity against Acinetobacter baumannii ATCC 19606 by Etest method in presence of 1 ug/ml NAB739.
The subject of experiment [17] is Pseudomonas aeruginosa. The experiment is described as follows: Antibacterial activity against Pseudomonas aeruginosa ATCC 27853by Etest method. The essentials:
as §3

Experiment [18] deals with Acinetobacter baumannii. The experiment is described as follows: Antibacterial activity against Acinetobacter baumannii ATCC 19606 by Etest method in presence of 0.5 ug/ml NAB739.

For `CC(=O)O[C@H]1C[C@@]2(C)[C@@H](C[C@@H](O)[C@H]3[C@@]4(C)CC[C@@H](O)[C@@H](C)[C@@H]4CC[C@@]32C)/C1=C(\CCC=C(C)C)C(=O)O` [FUSIDIC ACID], the MIC – broadly, the smallest concentration in the dilution series that meets the test's criterion for growth inhibition – against Acinetobacter baumannii [1] was > 256 µg/mL; with Acinetobacter baumannii [2] it was 1 µg/mL; with Acinetobacter baumannii [3], 32 µg/mL; with Acinetobacter baumannii [4], > 256 µg/mL; in the experiment on Acinetobacter baumannii [6], 32 µg/mL; with Pseudomonas aeruginosa [7], 192 µg/mL. The MIC was > 256 µg/mL in the experiment with Pseudomonas aeruginosa [9]; > 256 µg/mL with Pseudomonas aeruginosa [10]; 3 µg/mL in the experiment on Acinetobacter baumannii [11]; 12 µg/mL with Acinetobacter baumannii [12]; > 256 µg/mL in the experiment with Pseudomonas aeruginosa [13]; 12 µg/mL with Acinetobacter baumannii [14]. Besides, the minimal inhibitory concentration (MIC) with Pseudomonas aeruginosa [15] is > 256 µg/mL; with Acinetobacter baumannii [16], 1 µg/mL; against Pseudomonas aeruginosa [17] it was > 256 µg/mL; with Acinetobacter baumannii [18], 4 µg/mL. Also, the “fractional inhibitory concentration index (FICI)” value in the experiment on Acinetobacter baumannii [5] and in the experiment on Acinetobacter baumannii [8] was “<=0.172” throughout.
In the case of `CN[C@H](CC(C)C)C(=O)N[C@H]1C(=O)N[C@@H](CC(N)=O)C(=O)N[C@H]2C(=O)N[C@H]3C(=O)N[C@H](C(=O)N[C@H](C(=O)O)c4cc(O)cc(O)c4-c4cc3ccc4O)[C@H](O)c3ccc(c(Cl)c3)Oc3cc2cc(c3O[C@@H]2O[C@H](CO)[C@@H](O)[C@H](O)[C@H]2O[C@H]2C[C@](C)(N)[C@H](O)[C@H](C)O2)Oc2ccc(cc2Cl)[C@H]1O` [VANCOMYCIN], the MIC in the experiment with Acinetobacter baumannii [1] is > 256 µg/mL; in the experiment with Acinetobacter baumannii [2], 1 µg/mL; with Acinetobacter baumannii [3], 64 µg/mL; against Acinetobacter baumannii [4] it was > 256 µg/mL; with Acinetobacter baumannii [6] it was 256 µg/mL; in the experiment on Pseudomonas aeruginosa [7], > 256 µg/mL. For the same compound, the minimum inhibitory concentration (MIC) is > 256 µg/mL in the experiment with Pseudomonas aeruginosa [9]; > 256 µg/mL in the experiment with Pseudomonas aeruginosa [10]; 3 µg/mL with Acinetobacter baumannii [11]; 8 µg/mL with Acinetobacter baumannii [12]; > 256 µg/mL with Pseudomonas aeruginosa [13]; 16 µg/mL in the experiment on Acinetobacter baumannii [14]. In addition, the minimal inhibitory concentration (MIC) in the experiment on Pseudomonas aeruginosa [15] was > 256 µg/mL; in the experiment on Acinetobacter baumannii [16] it was 1 µg/mL; in the experiment with Pseudomonas aeruginosa [17], > 256 µg/mL; in the experiment on Acinetobacter baumannii [18], 3 µg/mL. In addition, the results for the “fractional inhibitory concentration index (FICI)” value in the experiment with Acinetobacter baumannii [5] and with Acinetobacter baumannii [8] were “<=0.156” and “<=0.188”, respectively.
